Assay outcomes from PubChem.
Most compounds without a hit are left out; they make up all but 2.1% or so of the library.
PKA-R1A act – activators of PKA-R1A holoenzyme, primary screen, biochemical, fluorescence polarization, Cy5-IP20, bovine R1A, mouse PKAc; AID 504707, 2011; cAMP-dependent protein kinase type I-alpha regulatory subunit (Bos taurus) + …; PKA-R1A dissociation; scaled: DMSO 0%, 113 µM cGMP 100%; 340,000 tested, 0.083% active; activation, % at 11.4 µM;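 active means percent activation above the mean of all tested compounds plus 3 SD, cut at about 19% in these data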;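 further: higher means more PKAc released from R1A so a rise in polarization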
PKA-R2B act – activators of PKA-R2B holoenzyme, primary screen, biochemical, fluorescence polarization, Cy5-IP20, human; cAMP-dependent protein kinase catalytic subunit beta (Homo sapiens) + cAMP-dependent …; PKA-R2B holoenzyme dissociation; R2B truncated from residue 108, S112A mutant; 0% DMSO only, 100% 113 µM cGMP; activation, % at 11.4 µM; 340,000 tested, 0.079% active; AID 504700, 2011;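 active means activation above a cutoff set at the mean over all compounds plus 3 SD, cut at about 18% in these data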;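 further: higher means more holoenzyme dissociation and a rise in polarization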
SR-BI uptake up – activators of SR-BI mediated DiI-HDL uptake, primary screen, ldlA[mSR-BI] CHO cells, DiI fluorescence | 3 h; 100 = double the neutral-control signal | activation, % at 12.5 µM | 320,000 tested, 0.096% active | AID 504775, 2011;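 active means mean replicate activation of at least 60% and every replicate at or above 60%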;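 further: 0% = median plate neutral-control signal and 100% = twice that signal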
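Test system: SR-BI-overexpressing, LDLR-lacking CHO cells; Medium: Ham's F12 with 0.5% BSA, HEPES 25 mM, pH 7.4; Schedule: 3 h, 37 °C; Technique: bottom-read fluorescence, 550/595 nm.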
dFosB activator – activators of delta FosB homodimer, primary screen, biochemical, fluorescence polarization, TAMRA-CDK5 oligo, single point; Protein FosB (Mus musculus), P13346; purified delta FosB; percent of positive-control signal above neutral wells; activation, % at 25 µM; 340,000 tested, 0.99% active;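 active means mean activation above about 17%, with every replicate also reaching it, limit read from the data, passing the limit was not always enough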
SR-BI HDL uptake – inhibitors of SR-BI mediated HDL lipid uptake, primary screen, ldlA[mSR-BI] cells, fluorescence, single point; Scavenger receptor class B member 1 (Mus musculus), Q61009; 320,000 tested, 0.96% active; ldlA[mSR-BI] CHO cells, DiI-HDL uptake fluorescence, 3 h; inhibition, % at 12.5 µM;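 active means mean replicate inhibition of at least 70% and a set share of replicates each scoring 70 or more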;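 further: 0% = median of neutral control wells and 100% = median of positive control wells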
Target sequence (Q61009 whole entry, looked up): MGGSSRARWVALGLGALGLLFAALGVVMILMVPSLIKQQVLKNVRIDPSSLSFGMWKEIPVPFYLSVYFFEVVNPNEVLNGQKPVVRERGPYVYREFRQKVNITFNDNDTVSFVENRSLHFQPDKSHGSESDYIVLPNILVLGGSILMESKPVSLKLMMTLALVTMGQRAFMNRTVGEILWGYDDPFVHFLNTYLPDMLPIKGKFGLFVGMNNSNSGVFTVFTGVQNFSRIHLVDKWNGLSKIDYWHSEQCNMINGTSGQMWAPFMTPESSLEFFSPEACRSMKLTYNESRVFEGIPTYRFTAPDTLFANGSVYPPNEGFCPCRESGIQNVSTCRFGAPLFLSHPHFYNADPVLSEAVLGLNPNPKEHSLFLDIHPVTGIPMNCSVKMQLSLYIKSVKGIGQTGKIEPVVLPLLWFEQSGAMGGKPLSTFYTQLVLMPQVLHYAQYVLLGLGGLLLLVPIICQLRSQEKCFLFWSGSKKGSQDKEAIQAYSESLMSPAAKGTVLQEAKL
CDK5 inh – inhibitors of human CDK5/p35 kinase, primary screen, biochemical, single concentration; inhibition, % at 10 µM; Cyclin-dependent kinase 5 (Homo sapiens) + Cyclin-dependent kinase 5 activator 1 (Homo …; Recombinant CDK5/p35, ADP-Glo luminescence, 60 min; 330,000 tested, 0.01% active;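 active means highest replicate inhibition of at least 50% and at least 75% of replicates reaching 50%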;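 further: plate controls were DMSO neutral control for no effect and GW8510 at 10 µM for full effect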
The depositor's hits bear a star; nt = no result given.

SMILES	PKA-R1A act	PKA-R2B act	SR-BI uptake up	dFosB activator	SR-BI HDL uptake	CDK5 inh
CCOc1ccc(C(=O)Nc2nc3ccccc3[nH]2)cc1OCC	4	8	-81	5	81*	0
Cc1ccc(NC(=O)c2ccc(Nc3c([N+](=O)[O-])cc([N+](=O)[O-])cc3[N+](=O)[O-])cc2)cc1	-11	11	-102	-21	102*	3
COc1cccc(SCc2noc(C(=O)NCCC(C)C)c2C(=O)NCCC(C)C)c1	-13	-15	-20	-4	20	-3
CCN(CC)CCN(C(=O)c1ccc2ncsc2c1)c1nc2cc3c(cc2s1)OCO3	-7	-8	-20	6	20	1
CN(c1ccccc1)S(=O)(=O)c1ccc(NC(=S)NC(=O)c2ccccc2)cc1	-14	-5	-1	1	1	5
Nc1nc(-c2ccccc2)c(N=Nc2cccc3ccccc23)s1	-8	3	-134	6	134*	2
Cn1c(SCC(=O)N/N=C/C=C\c2ccccc2[N+](=O)[O-])nc2ccccc21	-4	-9	-23	20*	23	2
COc1ccc(C(=O)Nc2cccc(NC(=O)c3ccc(OC)c(OC)c3)n2)cc1OC	2	-3	-81	-28	81*	0
COc1cccc(C(C(=O)NC2CCCC2)N(C(=O)c2ccco2)c2ccccc2)c1OC (stereo not drawn)	-7	0	nt	0	nt	2
O=c1c2c3nc4ccccc4nc3n(/N=C/c3ccco3)c2ncn1CCC1=CCCCC1	-6	1	67*	-1	-67	-3
CCCCn1c(N)c(-c2nc3ccccc3s2)c2c([N+](=O)[O-])nn(C)c(=O)c21	6	3	-93	-7	93*	0
CCc1cccc(CC)c1-n1c(SCC(=O)N2CCCc3ccccc32)nc(O)cc1=O	-3	-5	6	-10	-6	0
COc1cc(C(=O)N/N=C/c2ccc(OC)c(CN3CCN(c4ccc(F)cc4)CC3)c2)ccc1O	-10	3	-15	39*	15	-3
C/C(=N\Nc1cc(C)nc(-c2ccccc2O)n1)c1ccccc1	5	0	-55	1	55	-4
CCCCCCCc1c(O)nc(SCCN(C)C)[nH]c1=O	6	1	272*	2	-272	0
CCCCCCCCCCOC(=O)Cn1c(COc2ccccc2)[n+](C)c2ccccc21	-8	3	14	35*	-14	1
NNC(=O)c1cc2c(s1)-c1cc(Cl)ccc1SC2	nt	nt	-99	-6	99*	1
Cc1sc(NC(=O)C2CC(=O)N(Cc3ccco3)C2)nc1-c1ccccc1 (stereo not drawn)	-9	-11	nt	nt	nt	nt
COc1ccc(OC)c(-c2cc(C(=O)Nc3cccc(Cl)c3)no2)c1	-14	-14	-94	6	94*	0
Cc1ccc(/C=C2\SC(=S)N(CCCC(=O)Nc3cc(C)on3)C2=O)cc1	-10	-1	8	9	-8	0
Cc1ccc(-c2c(C(=O)N/N=C/c3sccc3C)nnn2-c2nonc2N)cc1	-1	-5	-85	-4	85*	1
COc1cc(NC(=O)Cc2ccccc2)ccc1NC(=O)c1ccccc1	-17	-13	-47	4	47	0
O=C(CSCc1cc(=O)n2ccsc2n1)Nc1ccccc1	-14	6	14	-1	-14	0
CCC(C)c1ccc(NC(=S)N2CCN(S(C)(=O)=O)CC2)cc1 (stereo not drawn)	5	-4	4	-3	-4	-1
C/C(=C\c1ccccc1)C(=O)Nc1ccc(S(=O)(=O)Nc2ncccn2)cc1	-1	5	7	-1	-7	0
SMILES	PKA-R1A act	PKA-R2B act	SR-BI uptake up	dFosB activator	SR-BI HDL uptake	CDK5 inh
Cc1ccc(C(C)C)c(OCc2ccc(C(=O)N/N=C/c3ccc(O)cc3O)cc2)c1	-3	5	-129	-3	129*	-1
Cc1nc(NC2=NCN(CCCN3CCOCC3)CN2)nc2c(C)cccc12	3	-10	21	32*	-21	1
Cc1ccc(C)c(Cn2c(O)c(N=NC(=S)Nc3ccccc3F)c3ccccc32)c1	-7	-8	-84	-13	84*	-1
O=C(COC(=O)c1cc(S(=O)(=O)Nc2ccccc2Cl)ccc1O)Nc1ccc(F)c(F)c1F	-3	-12	12	25*	-12	1
COc1ccccc1NC(=O)C1CCCN(c2cnccn2)C1 (stereo not drawn)	-2	-11	14	-2	-14	-3
CCCCCCCCCCOC(=O)Cn1c(COc2ccccc2C)[n+](C)c2ccccc21	-4	4	21	37*	-21	2
NC(=S)NN=C(c1ccc(F)cc1)C1CC1	-3	-9	-90	0	90*	1
Cc1cc(C)c(S(=O)(=O)N2CCN(C(=O)c3ccc(-n4cncn4)c([N+](=O)[O-])c3)CC2)c(C)c1	1	-1	-32	-5	32	-1
COc1ccccc1Nc1nc(C)cs1	-3	-8	-18	-4	18	3
Cc1ccc(C(=O)Nc2cccc(-c3ccc(N4CCOCC4)nn3)c2)cc1	-3	-6	-17	-4	17	1
N#Cc1nc(COc2ccc(Cl)cc2Cl)oc1N1CCN(c2ccccc2)CC1	-7	-5	118*	-8	-118	-1
C[C@@H]1CN([C@H](C)CO)C(=O)CCCn2nncc2CO[C@H]1CN(C)S(=O)(=O)c1ccc(C#N)cc1	5	9	nt	nt	nt	nt
C=CCN(C(=O)CC(NC(C)=O)c1ccccc1)c1nc(-c2ccc(S(C)(=O)=O)cc2)cs1 (stereo not drawn)	5	-5	-38	-14	38	1
COc1ccc([N+](=O)[O-])cc1NC(=O)c1cn(-c2ccc(Cl)cc2)c(=O)c2ccccc12	6	-9	-74	5	74*	-1
